The text below walks through data of PMC3113694 (Cancer research, 2010).

What is called IC50 is the concentration that gives 50% inhibition. For orientation: Kd means the free concentration of one partner at which half of the binding sites on the other are occupied at equilibrium, for simple one-to-one binding. Broadly, the MRT is a mean duration of stay, worked out from the concentration-time curve. A word on the Tmax: it is the time from dosing to the highest level. For orientation: Vss means the apparent volume that relates the amount in the body to the concentration in plasma or blood. Higher therefore signals extensive tissue distribution.

The subject of data set [1] is C57/BL6 mice. The experiment in a line: Toxicity determination in mice after tail vein injection.
In the next data set the test system is HeLa. In words: Cytotoxicity, sulforhodamine B assay. Format: cell-based. To be noted: read-out: 72 hour IC50; HeLa human cervical; exposure 72 h. (In general: The SRB assay estimates cell density from bound dye.)
Another data set deals with OSW. The experiment in a line: Cytotoxicity, sulforhodamine B assay. To be noted: read-out: 72 hour IC50; OSW dog lymphoma; exposure 72 h. It is filed as cell-based.
The target in another data set is T1, procaspase-3 D3A (Homo sapiens, UniProt P42574, D175A/D28A/D9A).
T1 sequence (P42574 1-277 D9A/D28A/D175A): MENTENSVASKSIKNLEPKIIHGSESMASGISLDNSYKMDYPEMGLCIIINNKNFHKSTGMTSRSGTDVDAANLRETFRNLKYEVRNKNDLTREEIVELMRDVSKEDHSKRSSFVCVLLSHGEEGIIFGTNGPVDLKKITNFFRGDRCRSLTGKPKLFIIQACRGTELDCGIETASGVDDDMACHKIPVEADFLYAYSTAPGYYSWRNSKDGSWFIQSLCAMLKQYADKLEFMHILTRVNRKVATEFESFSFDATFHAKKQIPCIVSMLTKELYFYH
In words: Procaspase-3 activation. It is filed as biochemical. To be noted: 50 µM compound; for Incubation time to maximal activity: procaspase-3 7.5 µM, zinc 10 µM. Summed up:
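Zinc-free uncleavable procaspase-3 (D9A/D28A/D175A), recombinantly expressed, at 7.5 µM in Chelex-treated 50 mM Hepes, 300 mM NaCl. Incubated with 10 µM ZnSO4. Basal activity read with 200 µM Ac-DEVD-pNA at 405 nm. Vehicle or test compound then added to 50 µM final and activity re-read every 20 min. Activity was taken from the slope and normalised to a zinc-free sample (100%) and DMSO (0%), n=3.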

Another data set concerns Jurkat. In words: Cytotoxicity, sulforhodamine B assay. As to conditions: read-out: 72 hour IC50; Jurkat human leukemia; exposure 72 h. Format: cell-based.
Another data set deals with healthy dog. The experiment in a line: Toxicity of intravenous PAC-1 in a healthy dog. Format: in vivo. As to conditions: 25 mg/kg as a 5-minute intravenous infusion; transient, not life-limiting.
Data set [2] can be described thus: Pharmacokinetics in mice after tail vein injection. It is filed as in vivo, C57/BL6 mice.
The conditions of data set [3]: read-out: Kd of PAC-1:Zn^2+; cited from earlier work.
A further data set relates to GL-1. In words: Cytotoxicity, sulforhodamine B assay. Format: cell-based. To be noted: read-out: 72 hour IC50; GL-1 dog lymphoma; exposure 72 h.
For another data set, the system named is SK-Mel-5. The experiment in a line: Cytotoxicity, sulforhodamine B assay. Format: cell-based. As to conditions: read-out: 72 hour IC50; SK-Mel-5 human melanoma; exposure 72 h.
The next data set deals with 17–71. In words: Cytotoxicity, MTS cell viability assay. As to conditions: read-out: 72 hour IC50, 17–71 dog lymphoma, exposure 72 h. Format: cell-based.
The next data set relates to EL-4. The experiment in a line: Cytotoxicity, sulforhodamine B assay. Format: cell-based. To be noted: read-out: 72 hour IC50; EL-4 mouse lymphoma; exposure 72 h.
Data set [4] concerns C57/BL6 mice. As to conditions: mouse, in vivo.
The subject of a further data set is U-937. In words: Cytotoxicity, sulforhodamine B assay. It is filed as cell-based, Human. To be noted: read-out: 72 hour IC50, exposure time 72 h.
Another data set deals with MDA-MB-231. In words: Cytotoxicity, sulforhodamine B assay. Format: cell-based. As to conditions: read-out: 72 hour IC50; MDA-MB-231 human breast; exposure 72 h.
A short description of data set [5]: Pharmacokinetics in healthy research dogs, single IV dose. It is filed as in vivo. As to conditions: 25 mg/kg IV; individual dogs Hound A-D.

Where “and” joins values, the source holds several entries; their conditions need not be identical. Equal entries are not always repeated. Some results are limits rather than exact numbers.

Regarding `C=CCc1cccc(/C=N/NC(=O)CN2CCN(Cc3ccccc3)CC2)c1O` [PAC-1], the Resolution of neurotoxicity with C57/BL6 mice [1] (in HPβCD via tail vein injection) is not above 2 h. Further, in the data set on C57/BL6 mice [1] (tail vein injection), the “Dose at which significant neurological symptoms first appear” value was found to be 20 mg/kg. Also, in the data set with C57/BL6 mice [1] (tail vein injection), the “Dose where acute neurological symptoms are present” value was found to be 50 mg/kg. Moreover, the half-inhibitory concentration (IC50) with HeLa was found to be 15.5 ± 3.8 µM; with OSW, 8.6 ± 1.3 µM; in the data set on Jurkat, 5.7 ± 2.8 µM; with GL-1, 4.9 ± 0.3 µM; with SK-Mel-5 it was 11.5 ± 3.6 µM; with 17–71, 2500 ± 900 nM. Besides, the half-inhibitory concentration (IC50) turned out to be 3.8 ± 0.9 µM in the data set on EL-4, 9.3 ± 0.5 µM with U-937 and 9.9 ± 1 µM with MDA-MB-231. Besides, on procaspase-3 D3A, the “Incubation time to maximal activity” value amounted to 5 min. Also, the “Neurotoxicity in one healthy dog” value with healthy dog is on record as “grand mal seizure activity”. In data set [2] (20 mg/kg tail vein injection), the Peak plasma concentration is reported as ~ 50 µM. The equilibrium dissociation constant (Kd) in data set [3] is 52 ± 2 nM. Also, the “Onset of neurotoxicity after drug administration” value in the data set on C57/BL6 mice [4] was not above 5 min.
Take `C=CCc1cccc(C=NNC(=O)CN2CCN(Cc3ccc(S(N)(=O)=O)cc3)CC2)c1O` [S-PAC-1]: the “Incubation time to maximal activity” value on procaspase-3 D3A turned out to be 5 min. Moreover, at procaspase-3 D3A (procaspase-3 D3A 7.5 µM, ZnSO4 10 µM), the “Enhancement of enzymatic activity of the proenzyme” value is reported as “enhances the enzymatic activity of the proenzyme by relief of zinc-mediated inhibition, although to a lesser degree than PAC-1”. Also, the Peak plasma levels in data set [2] (350 mg/kg tail vein injection, without signs of neurotoxicity) was ~ 3500 µM. Moreover, in data set [5], the AUMC0-inf is 93.63 h*h*ug/ml and 104.77 h*h*ug/ml and 90.48 h*h*ug/ml and 101.78 h*h*ug/ml; the Cls is 340 mL/h/kg and 335 mL/h/kg and 304 mL/h/kg and 317 mL/h/kg; the mean residence time (MRT) was 1.27 h and 1.40 h and 1.10 h and 1.29 h; the Tmax turned out to be 10.2 min. In data set [5], the Vss was 432.5 mL/kg and 470.8 mL/kg and 334.8 mL/kg and 410 mL/kg.
